Results as given in ChEMBL document CHEMBL1125085, “Synthesis and anticonvulsant activity of some new 2-substituted 3-aryl-4(3H)-quinazolinones” (J Med Chem, 1990).

Assays:
[1] = system: Mus musculus; assay: Rotarod test was used to evaluate neurotoxicity in mice. Values are reported after 0.5 h, at 300 mg/kg; no activity or toxicity up to 300 mg/kg; type: organism-based; conditions: in vivo
[2] = system: Mus musculus; assay: Anticonvulsant activity was determined in Subcutaneous metrazole (scMet) test 0.5 h after administration of 300 mg/kg in (mice/rat); no activity or toxicity up to 300 mg/kg; type: functional, organism-based
[3] = system: Mus musculus; assay: Anticonvulsant activity was determined in maximal electroshock seizure test 0.5 h after administration of 300 mg/kg in (mice/rat); no activity or toxicity up to 300 mg/kg; type: functional, organism-based
[4] = system: Mus musculus; assay: Subcutaneous metrazole (scMet) test was done, 4.0 hr after administration; no activity or toxicity up to 300 mg/kg; type: functional, organism-based; parameters: dose 300 mg/kg
[5] = system: Mus musculus; assay: Anticonvulsant activity was determined in maximal electroshock seizure test 4.0 h after administration of 300 mg/kg in (mice/rat); no activity or toxicity up to 300 mg/kg; type: functional, organism-based
[6] = system: Mus musculus; assay: Subcutaneous metrazole (scMet) test was conducted and median effective dose was determined at the time of peak anticonvulsant and sedative effect.; type: functional; conditions: sc
Summary of the method: (§1)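 Pentylenetetrazol (85 mg/kg in mice, 70 mg/kg in rats) was given subcutaneously in the posterior midline as a 0.5% solution. Compounds were in 30% PEG 400, dosed ip in male Carworth Farms no. 1 mice, or orally in mice and Sprague-Dawley rats. ED50 was read at time of peak effect, using groups of 8–16 animals and ≥3 doses giving 10–90% protection. Probit analysis gave 95% confidence intervals.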

[7] = system: Mus musculus; assay: Rotarod test was used to evaluate neurotoxicity in mice. Toxicity values are reported after 0.5 h. toxicity at 300 mg/kg; - denotes no activity observed at 300 mg/kg toxic; type: organism-based; conditions: in vivo
[8] = system: Mus musculus; assay: Subcutaneous metrazole (scMet) test was conducted and median effective dose was determined at the time of peak anticonvulsant and sedative effect; type: functional; conditions: sc; summary of the method: as §1
[9] = system: Mus musculus; assay: Subcutaneous metrazole (scMet) test was conducted after Injecting intraperitoneally at the time of peak anticonvulsant in phase II test; type: functional
Summary of the method: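 Phase II testing in male Carworth Farms no. 1 mice, ip dosing in 30% PEG 400 (0.01 mL/g). Groups of 8–16 mice received a range of doses, giving at least three points in 10–90% protection. ED50 with 95% confidence interval was fitted by probit analysis at the time of peak effect. scMet used pentylenetetrazol 85 mg/kg sc.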

[10] = species on record: Mus musculus; assay: Time taken to reach peak activity was reported.; type: functional
[11] = species on record: Mus musculus; assay: Time taken to reach peak toxicity was reported.; type: organism-based; conditions: in vivo
[12] = Median toxic dose was measured at time of peak neurologic deficit.; type: organism-based; conditions: mouse, in vivo
Summary of the method: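 Mice dosed ip in 30% PEG 400. Minimal neurotoxicity was scored by rotorod at the time of peak neurologic deficit. Groups of 8–16 mice were used, with at least three points in the 10–90% range, and TD50 with 95% confidence interval was derived by probit analysis.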

[13] = Protective index is the ratio of TD50 and ED50 values obtained in the subcutaneous metrazole (scMet) test.; type: functional
Summary of the method: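 Protective index = TD50/ED50. Both values are medians from groups of 8–16 animals per dose, with at least three points in the 10–90% effect range, fitted by probit analysis. Each was taken at its own time of peak effect: seizure protection for ED50, neurologic deficit for TD50.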

Cc1ccc(-n2c(CC(=O)c3cccnc3)nc3ccccc3c2=O)cc1
Activity [1]: No activity or toxicity up to 300 mg/kg | Activity [2]: No activity or toxicity up to 300 mg/kg | Activity [3]: No activity or toxicity up to 300 mg/kg | Activity [4]: No activity or toxicity up to 300 mg/kg | Activity [5]: No activity or toxicity up to 300 mg/kg

CCC1(c2ccccc2)C(=O)NC(=O)NC1=O [PHENOBARBITAL]
ED50 [6]: 13.2 mg/kg

O=C(Cc1nc2ccccc2c(=O)n1-c1ccccc1Cl)c1cccnc1
Activity [7]: Toxic

CCC1(c2ccccc2)NC(=O)N(C)C1=O (centres undefined) [MEPHENYTOIN]
ED50 [8]: 30.5 mg/kg

COc1ccccc1-n1c(CC(=O)c2ccncc2)nc2ccccc2c1=O
ED50 [9]: 42 mg/kg | TPE [10]: 2 h | TPE [11]: 0.5 h | TD50 [12]: 370 mg/kg | PI [13]: 8.8

CCC1(c2ccccc2)C(=O)NCNC1=O [PRIMIDONE]
ED50 [6]: 58.6 mg/kg
